In ChEMBL document CHEMBL4304756, “Second-Generation Tryptamine Derivatives Potently Sensitize Colistin Resistant Bacteria to Colistin” (ACS Med Chem Lett, 2019):
Calls of active or inactive are those of the source. The rule behind the calls is not given here.

What was measured:
Escherichia coli [1] = test: Potentiation of colistin-induced antibacterial activity against Escherichia coli YD626 harbouring mcr-1 gene assessed as colistin MIC at 50 uM incubated for 16 hrs by broth microdilution method (reference value: 8 ug/ml); type: functional; settings: YD626, 16 h
Escherichia coli [2] = test: Potentiation of colistin-induced antibacterial activity against Escherichia coli YD626 harbouring mcr-1 gene assessed as reduction in colistin MIC at 5 uM incubated for 16 hrs by broth microdilution method (reference value: 8 ug/ml); type: functional; settings: YD626, 16 h
In short: (§1)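 For the dose-response, colistin MIC was measured against mcr-1 plasmid-bearing E. coli, K. pneumoniae and A. baumannii while the adjuvant concentration was lowered stepwise (30, 15 μM, down to 5 μM). The aim was to find where the MIC rose above the 2 μg/mL CLSI susceptibility breakpoint.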

Klebsiella pneumoniae [3] = test: Potentiation of colistin-induced antibacterial activity against Klebsiella pneumoniae B9 assessed as reduction in colistin MIC at 20 uM incubated for 16 hrs by broth microdilution method (reference value: 512 ug/ml); type: functional; settings: B9, 16 h
Klebsiella pneumoniae [4] = test: Potentiation of colistin-induced antibacterial activity against Klebsiella pneumoniae B9 assessed as reduction in colistin MIC at 10 uM incubated for 16 hrs by broth microdilution method (reference value: 512 ug/ml); type: functional; settings: B9, 16 h
In short: (§2)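 Colistin MIC was measured against chromosomally colistin-resistant strains (K. pneumoniae B9, C3; A. baumannii 4106, among four strains) with adjuvant at fixed levels from 20 μM down to 7.5 μM. Fold reduction was reported against colistin alone, with the CLSI breakpoint taken as ≤2 μg/mL.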

Klebsiella pneumoniae [5] = test: Potentiation of colistin-induced antibacterial activity against Klebsiella pneumoniae B9 assessed as reduction in colistin MIC at 5 uM incubated for 16 hrs by broth microdilution method (reference value: 512 ug/ml); type: functional; settings: B9, 16 h
Klebsiella pneumoniae [6] = test: Potentiation of colistin-induced antibacterial activity against Klebsiella pneumoniae C3 assessed as reduction in colistin MIC at 20 uM incubated for 16 hrs by broth microdilution method (reference value: 512 ug/ml); type: functional; settings: C3, 16 h; in short: as §2
Klebsiella pneumoniae [7] = test: Potentiation of colistin-induced antibacterial activity against Klebsiella pneumoniae C3 assessed as reduction in colistin MIC at 10 uM incubated for 16 hrs by broth microdilution method (reference value: 512 ug/ml); type: functional; settings: C3, 16 h
Acinetobacter baumannii [8] = test: Potentiation of colistin-induced antibacterial activity against Acinetobacter baumannii 4106 assessed as reduction in colistin MIC at 15 uM incubated for 16 hrs by broth microdilution method (reference value: 1024 ug/ml); type: functional; settings: Acinetobacter baumannii, 4106, 16 h
Acinetobacter baumannii [9] = test: Potentiation of colistin-induced antibacterial activity against Acinetobacter baumannii 4106 assessed as reduction in colistin MIC at 5 uM incubated for 16 hrs by broth microdilution method (reference value: 1024 ug/ml); type: functional; settings: Acinetobacter baumannii, 4106, 16 h
[10] = Hemolytic activity in sheep RBC at 200 uM incubated for 1 hr by UV spectrophotometry; type: ADME, cell-based, Ovis aries, Erythrocyte; settings: sheep red blood cells (erythrocytes), read-out: Activity
In short: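 Red blood cells exposed to compound at 200 μM, with percent cell lysis recorded.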

[11] = Cytotoxicity against mouse 4T1 cells assessed as reduction in cell viability in presence of 1 ug/ml colistin incubated for 18 hrs by MTT assay; type: cell-based
In short: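 4T1 mouse mammary tumor cells exposed to compound for 18 h, alone or together with colistin at 1 μg/mL. Medium then aspirated and replaced with 0.5 mg/mL MTT in culture medium for colorimetric viability read-out. CT50 taken as the concentration giving 50% cell viability.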

Acinetobacter baumannii [12] = test: Potentiation of colistin-induced antibacterial activity against Acinetobacter baumannii 17978 harbouring mcr-1 gene assessed as reduction in colistin MIC at 15 uM incubated for 16 hrs by broth microdilution method; type: functional, organism-based; in short: as §1

O=C(NCCc1c[nH]c2ccc(Br)cc12)Nc1cc(Cl)c(Br)c(Cl)c1
MIC (Escherichia coli [1]): 1 µg/mL
MIC (Escherichia coli [2]): 1 µg/mL
MIC (Klebsiella pneumoniae [3]): ≤ 0.25 µg/mL
MIC (Klebsiella pneumoniae [4]): ≤ 0.25 µg/mL
MIC (Klebsiella pneumoniae [5]): 0.5 µg/mL
MIC (Klebsiella pneumoniae [6]): 0.5 µg/mL
MIC (Klebsiella pneumoniae [7]): 1 µg/mL
MIC (Acinetobacter baumannii [8]): ≤ 0.5 µg/mL
MIC (Acinetobacter baumannii [9]): 4 µg/mL
hemolysis at 1 h, 200 µM [10]: < 2.5%
CC50 at 18 h [11]: 64.9 µM
Activity (Acinetobacter baumannii [12]): Active
